The source of these data is ChEMBL document CHEMBL1127458, “Synthesis and quantitative structure-activity relationships of anticonvulsant 2,3,6-triaminopyridines” (J Med Chem, 1994).

Each structure is given as a SMILES string.

For the test, the species on record is Mus musculus. Nature of the test: Effective dosage for inhibition of maximal electroshock stimulated convulsions. It counts as functional. In a few lines:
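Mice (male Carworth Farms #1), groups of at least eight, were given various doses and tested at the previously determined time of peak effect. Protection was defined as abolition of the hind limb tonic extension component of the seizure. Dosing continued until at least two points lay between 0% and 100% protection. The 50% dose and 95% confidence interval were derived by Finney's method.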
Regarding `CCOC(=O)Nc1ccc(NCc2ccccc2)nc1N.Cl`, the “Log 1/ED50” value was determined as 4.214.

Consider `Cl.Nc1nc(NCc2ccc(Cl)cc2)ccc1NC(=O)Oc1ccccc1`, for which the “Log 1/ED50” value stood at 3.507. Next, `C=CCOC(=O)Nc1ccc(NCc2ccc(F)cc2)nc1N`: 4.48; `CC(=O)Nc1ccc(NCc2ccc(F)cc2)nc1N.Cl`: 3.567. Turning to `CCOC(=O)Nc1ccc(NCc2cccc(F)c2)nc1N.Cl`, the “Log 1/ED50” value is recorded as 4.297.

As for `CCOC(=O)Nc1ccc(NCc2c(C)cccc2C)nc1N.Cl`, the “Log 1/ED50” value is 5.01. For the molecule `CCOC(=O)Nc1ccc(NCc2ccc(C)cc2C)nc1N.Cl`, the “Log 1/ED50” value came out at 4.53. Next, `CCOC(=O)Nc1ccc(NCc2ccc(NC(C)=O)cc2)nc1N.Cl`: 3.487; `CCOC(=O)Nc1ccc(NCc2ccc(C(F)(F)F)cc2)nc1N.Cl`: 4.146; `CCOC(=O)Nc1ccc(NC(C)c2ccc(F)cc2)nc1N.Cl` (stereo not given): 3.938. For `CCOC(=O)Nc1ccc(NCc2ccccc2C)nc1N.Cl`, the “Log 1/ED50” value worked out at 4.872.

Consider `Cl.Nc1nc(NCc2ccc(F)cc2)ccc1NC(=O)Oc1ccccc1`, for which the “Log 1/ED50” value was 3.724. Regarding `Cl.Nc1nc(NCc2ccccc2)ccc1NC(=O)Oc1ccccc1`, the “Log 1/ED50” value came to 3.942. Consider `Cc1noc(C)c1C(=O)Nc1ccc(NCc2ccc(F)cc2)nc1N.Cl`, for which the “Log 1/ED50” value turned out to be 3.94. The result for `CCOC(=O)Nc1ccc(NCc2ccccc2O)nc1N.Cl` reads 3.896; that for `Cl.Nc1nc(NCc2ccc(F)cc2)ccc1N1CCOC1=O`, 4.065. Take `CCOC(=O)Nc1ccc(NCc2ccc(Cl)cc2)nc1N.Cl`: the “Log 1/ED50” value stood at 4.388. Next, `CCOC(=O)Nc1ccc(NCc2ccc(F)cc2)nc1N.Cl`: 4.13. Next, `COC(=O)Nc1ccc(NCc2ccc(F)cc2)nc1N.Cl`: 4.11. The result for `CCOC(=O)Nc1ccc(NCc2ccc(C(C)=O)cc2)nc1N.Cl` reads 3.831; that for `CCOC(=O)Nc1ccc(NCc2c(C)cc(C)cc2C)nc1N.Cl`, 5.268; that for `CCOC(=O)Nc1ccc(NCc2ccc(F)cc2F)nc1N.Cl`, 4.321. As to `CCOC(=O)Nc1ccc(NCc2ccc(C)c(Cl)c2)nc1N.Cl`, the “Log 1/ED50” value is given as 4.083. The result for `CCOC(=O)Nc1ccc(NCc2ccc(S(N)(=O)=O)cc2)nc1N.Cl` reads 3.572. The result for `Cl.Nc1nc(NCc2ccc(F)cc2)ccc1NC(=O)OCCCl` reads 4.46.
